Measurements taken from ChEMBL document CHEMBL5724801, “EUbOPEN Chemogenomics Library - Multiplex” (2024).
“And” between values parts separate entries of the source, which are not always exact repeats. Identical values can stand only once.

System: U2OS
Assay: Multiplex assay against U2OS
Assay type: toxicity, cell-based
Conditions: human
In short: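 Per cents of healthy-nucleus cells form the tubulin, mitochondrial-mass and membrane-permeability phenotype values. Live cells were stained at seeding with Hoechst33342, BioTracker Green Microtubule Cytoskeleton Dye, MitoTracker Red and Annexin V Alexa Fluor 680. After compound addition they were imaged on a CQ1 microscope at 37°C and 5% CO2, and CellPathfinder machine-learning gating split them into Hoechst high-intensity objects or normal cells, normal cells into healthy, pyknosed or fragmented nuclei, and pyknosed cells into mitotic or apoptotic.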

[1] = 12 h, 1 µM, compound concentration 1 uM
[2] = 12 h, 10 µM, compound concentration 10 uM
[3] = 24 h, 1 µM, compound concentration 1 uM
[4] = 24 h, 10 µM, compound concentration 10 uM
[5] = 48 h, 1 µM, compound concentration 1 uM
[6] = 48 h, 10 µM, compound concentration 10 uM

Cl.Cl.OCCOCCN1CCN(C(c2ccccc2)c2ccc(Cl)cc2)CC1 (configuration not stated) [HYDROXYZINE HYDROCHLORIDE]
Population Apoptotic (%) [1]: 60% and 80% | Population Fragmented Nuclei (%) [1]: 29% and 13% | Population Healthy Nuclei (%) [1]: 61% and 78% | Population Hoechst High Intensity Objects (%) [1]: 0% and 1% | Population Membrane Permeable-Phenotype (%) [1]: 11% and 9% | Population Mitochondria Different-Phenotype (%) [1]: 4% and 6% | Population Mitotic Cells (%) [1]: 40% and 20% | Population Normal (%) [1]: 99% and 98% | Population Pyknosed Nuclei (%) [1]: 9% and 7% | Population Tubulin-Different-Phenotype (%) [1]: 7% and 8% | Total Cell Count [1]: 208 and 139 | Population Apoptotic (%) [2]: 58% and 88% | Population Fragmented Nuclei (%) [2]: 20% and 26% | Population Healthy Nuclei (%) [2]: 66% | Population Hoechst High Intensity Objects (%) [2]: 1% and 2% | Population Membrane Permeable-Phenotype (%) [2]: 9% and 5% | Population Mitochondria Different-Phenotype (%) [2]: 10% and 7% | Population Normal (%) [2]: 98% and 97% | Population Pyknosed Nuclei (%) [2]: 13% and 6% | Population Tubulin-Different-Phenotype (%) [2]: 6% and 7% | Total Cell Count [2]: 316 and 141 | Population Apoptotic (%) [3]: 96% and 77% | Population Fragmented Nuclei (%) [3]: 25% and 9% | Population Healthy Nuclei (%) [3]: 63% and 77% | Population Hoechst High Intensity Objects (%) [3]: 1% and 2% | Population Membrane Permeable-Phenotype (%) [3]: 8% and 5% | Population Mitochondria Different-Phenotype (%) [3]: 4% and 1% | Population Normal (%) [3]: 98% and 97% | Population Pyknosed Nuclei (%) [3]: 10% and 12% | Population Tubulin-Different-Phenotype (%) [3]: 7% and 1% | Total Cell Count [3]: 232 and 148 | Population Apoptotic (%) [4]: 73% and 61% | Population Fragmented Nuclei (%) [4]: 23% and 31% | Population Healthy Nuclei (%) [4]: 63% and 60% | Population Hoechst High Intensity Objects (%) [4]: 2% | Population Membrane Permeable-Phenotype (%) [4]: 10% and 12% | Population Mitochondria Different-Phenotype (%) [4]: 8% and 13% | Population Mitotic Cells (%) [4]: 26% and 38% | Population Normal (%) [4]: 97% | Population Pyknosed Nuclei (%) [4]: 12% and 7% | Population Tubulin-Different-Phenotype (%) [4]: 4% and 9% | Total Cell Count [4]: 359 and 168 | Population Apoptotic (%) [5]: 89% and 90% | Population Fragmented Nuclei (%) [5]: 24% and 14% | Population Healthy Nuclei (%) [5]: 62% and 76% | Population Hoechst High Intensity Objects (%) [5]: 2% | Population Membrane Permeable-Phenotype (%) [5]: 4% and 5% | Population Mitochondria Different-Phenotype (%) [5]: 3% | Population Mitotic Cells (%) [5]: 10% | Population Normal (%) [5]: 97% | Population Pyknosed Nuclei (%) [5]: 13% and 8% | Population Tubulin-Different-Phenotype (%) [5]: 4% and 0% | Total Cell Count [5]: 300 and 230 | Population Apoptotic (%) [6]: 83% | Population Fragmented Nuclei (%) [6]: 17% and 27% | Population Healthy Nuclei (%) [6]: 68% and 64% | Population Hoechst High Intensity Objects (%) [6]: 2% and 5% | Population Membrane Permeable-Phenotype (%) [6]: 8% and 10% | Population Mitochondria Different-Phenotype (%) [6]: 6% and 5% | Population Mitotic Cells (%) [6]: 16% | Population Normal (%) [6]: 97% and 94% | Population Pyknosed Nuclei (%) [6]: 13% and 8% | Population Tubulin-Different-Phenotype (%) [6]: 4% and 5% | Total Cell Count [6]: 456 and 231

COC(=O)C1=C(C)NC(C)=C(C(=O)OC(C)C)C1c1cccc2nonc12 (configuration not stated) [ISRADIPINE]
Population Apoptotic (%) [1]: 29.03% and 12.5% | Population Fragmented Nuclei (%) [1]: 2.02% and 3.01% | Population Healthy Nuclei (%) [1]: 89.02% and 84.96% | Population Hoechst High Intensity Objects (%) [1]: 0% | Population Membrane Permeable-Phenotype (%) [1]: 0.97% and 0.88% | Population Mitochondria Different-Phenotype (%) [1]: 0% and 5.31% | Population Mitotic Cells (%) [1]: 70.97% and 87.5% | Population Normal (%) [1]: 100% | Population Pyknosed Nuclei (%) [1]: 8.96% and 12.03% | Population Tubulin-Different-Phenotype (%) [1]: 0.97% and 0.88% | Total Cell Count [1]: 346 and 133 | Population Apoptotic (%) [2]: 38.64% and 25.81% | Population Healthy Nuclei (%) [2]: 87.43% and 71.74% | Population Hoechst High Intensity Objects (%) [2]: 0% and 13.21% | Population Membrane Permeable-Phenotype (%) [2]: 2.14% and 3.64% | Population Mitochondria Different-Phenotype (%) [2]: 0% and 13.33% | Population Mitotic Cells (%) [2]: 61.36% and 74.19% | Population Normal (%) [2]: 100% and 86.79% | Population Pyknosed Nuclei (%) [2]: 11.76% and 13.48% | Population Tubulin-Different-Phenotype (%) [2]: 3.67% and 1.21% | Total Cell Count [2]: 374 and 265 | Population Apoptotic (%) [3]: 48.48% and 31.25% | Population Fragmented Nuclei (%) [3]: 1.75% and 1.23% | Population Healthy Nuclei (%) [3]: 91.03% and 88.89% | Population Hoechst High Intensity Objects (%) [3]: 0% | Population Membrane Permeable-Phenotype (%) [3]: 0.24% and 2.78% | Population Mitochondria Different-Phenotype (%) [3]: 0.24% and 4.86% | Population Mitotic Cells (%) [3]: 51.52% and 68.75% | Population Normal (%) [3]: 100% | Population Pyknosed Nuclei (%) [3]: 7.22% and 9.88% | Population Tubulin-Different-Phenotype (%) [3]: 0.72% and 0% | Total Cell Count [3]: 457 and 162 | Population Apoptotic (%) [4]: 37.5% and 20.93% | Population Healthy Nuclei (%) [4]: 84.47% and 69.69% | Population Hoechst High Intensity Objects (%) [4]: 0% and 13.61% | Population Membrane Permeable-Phenotype (%) [4]: 0.69% and 3.95% | Population Mitotic Cells (%) [4]: 62.5% and 79.07% | Population Normal (%) [4]: 100% and 86.39% | Population Pyknosed Nuclei (%) [4]: 12.43% and 16.93% | Population Tubulin-Different-Phenotype (%) [4]: 3.22% and 0% | Total Cell Count [4]: 515 and 294 | Population Apoptotic (%) [5]: 41.54% and 54.55% | Population Fragmented Nuclei (%) [5]: 2.53% and 3.11% | Population Healthy Nuclei (%) [5]: 89.63% and 84.05% | Population Hoechst High Intensity Objects (%) [5]: 0% | Population Membrane Permeable-Phenotype (%) [5]: 1.35% and 1.39% | Population Mitochondria Different-Phenotype (%) [5]: 0.27% and 4.17% | Population Mitotic Cells (%) [5]: 58.46% and 45.45% | Population Normal (%) [5]: 100% | Population Pyknosed Nuclei (%) [5]: 7.84% and 12.84% | Population Tubulin-Different-Phenotype (%) [5]: 1.35% and 0% | Population Apoptotic (%) [6]: 50.83% and 53.45% | Population Fragmented Nuclei (%) [6]: 3.44% and 6.67% | Population Healthy Nuclei (%) [6]: 82.35% and 75.76% | Population Hoechst High Intensity Objects (%) [6]: 0% and 9.34% | Population Membrane Permeable-Phenotype (%) [6]: 1.58% and 4.4% | Population Mitochondria Different-Phenotype (%) [6]: 0.14% and 6.4% | Population Mitotic Cells (%) [6]: 49.17% and 46.55% | Population Normal (%) [6]: 100% and 90.66% | Population Pyknosed Nuclei (%) [6]: 14.22% and 17.58% | Population Tubulin-Different-Phenotype (%) [6]: 2.73% and 2.8% | Total Cell Count [6]: 844 and 364

CC(C)(C)c1cc(C(C)(C)C)c(NC(=O)c2c[nH]c3ccccc3c2=O)cc1O [IVACAFTOR]
Population Apoptotic (%) [1]: 36.36% and 31.58% | Population Fragmented Nuclei (%) [1]: 1.43% and 1.95% | Population Healthy Nuclei (%) [1]: 92.26% and 85.71% | Population Hoechst High Intensity Objects (%) [1]: 0% | Population Membrane Permeable-Phenotype (%) [1]: 0.62% and 0.76% | Population Mitochondria Different-Phenotype (%) [1]: 0% and 7.58% | Population Mitotic Cells (%) [1]: 63.64% and 68.42% | Population Normal (%) [1]: 100% | Population Pyknosed Nuclei (%) [1]: 6.3% and 12.34% | Population Tubulin-Different-Phenotype (%) [1]: 0.62% and 0% | Total Cell Count [1]: 349 and 154 | Population Apoptotic (%) [2]: 44.16% and 30.95% | Population Fragmented Nuclei (%) [2]: 2.96% and 8.38% | Population Healthy Nuclei (%) [2]: 74.26% and 66.47% | Population Hoechst High Intensity Objects (%) [2]: 0% | Population Membrane Permeable-Phenotype (%) [2]: 3.59% and 13.51% | Population Mitotic Cells (%) [2]: 55.84% and 69.05% | Population Normal (%) [2]: 100% | Population Pyknosed Nuclei (%) [2]: 22.78% and 25.15% | Population Tubulin-Different-Phenotype (%) [2]: 10.76% and 1.8% | Total Cell Count [2]: 338 and 167 | Population Apoptotic (%) [3]: 22.95% and 40% | Population Fragmented Nuclei (%) [3]: 1.83% and 3.23% | Population Healthy Nuclei (%) [3]: 85.77% and 86.02% | Population Hoechst High Intensity Objects (%) [3]: 0% | Population Membrane Permeable-Phenotype (%) [3]: 0.24% and 1.88% | Population Mitochondria Different-Phenotype (%) [3]: 0% and 6.88% | Population Mitotic Cells (%) [3]: 77.05% and 60% | Population Normal (%) [3]: 100% | Population Pyknosed Nuclei (%) [3]: 12.4% and 10.75% | Population Tubulin-Different-Phenotype (%) [3]: 0.71% and 0% | Total Cell Count [3]: 492 and 186 | Population Apoptotic (%) [4]: 51.81% and 29.41% | Population Fragmented Nuclei (%) [4]: 3.33% and 6.94% | Population Healthy Nuclei (%) [4]: 75.38% and 63.58% | Population Hoechst High Intensity Objects (%) [4]: 0% | Population Mitotic Cells (%) [4]: 48.19% and 70.59% | Population Normal (%) [4]: 100% | Population Pyknosed Nuclei (%) [4]: 21.28% and 29.48% | Population Tubulin-Different-Phenotype (%) [4]: 8.84% and 7.27% | Total Cell Count [4]: 390 and 173 | Population Apoptotic (%) [5]: 47.3% and 42.86% | Population Fragmented Nuclei (%) [5]: 2.51% and 4.1% | Population Healthy Nuclei (%) [5]: 89.07% and 81.57% | Population Hoechst High Intensity Objects (%) [5]: 0% | Population Membrane Permeable-Phenotype (%) [5]: 0.13% and 0.84% | Population Mitochondria Different-Phenotype (%) [5]: 0% and 5.86% | Population Mitotic Cells (%) [5]: 52.7% and 57.14% | Population Normal (%) [5]: 100% | Population Pyknosed Nuclei (%) [5]: 8.43% and 14.33% | Population Tubulin-Different-Phenotype (%) [5]: 0.64% and 1.67% | Total Cell Count [5]: 878 and 293 | Population Apoptotic (%) [6]: 55% and 62.65% | Population Healthy Nuclei (%) [6]: 75.09% and 44.95% | Population Hoechst High Intensity Objects (%) [6]: 0% and 0.5% | Population Membrane Permeable-Phenotype (%) [6]: 2.72% and 10.11% | Population Mitotic Cells (%) [6]: 45% and 37.35% | Population Normal (%) [6]: 100% and 99.5% | Population Pyknosed Nuclei (%) [6]: 22.3% and 41.92% | Population Tubulin-Different-Phenotype (%) [6]: 11.88% and 16.85% | Total Cell Count [6]: 538 and 199
